# According to ChEMBL document CHEMBL3407390, “α2-adrenoceptor antagonists: synthesis, pharmacological evaluation, and molecular modeling investigation of pyridinoguanidine, pyridino-2-aminoimidazoline and their derivatives” (J Med Chem, 2015):
# Assays:
# [1] = molecular target: T1, Adrenergic receptor alpha-2 (Homo sapiens, UniProt P08913+P18825+P18089); assay: Displacement of [3H]-RX-821002 from human alpha-2 adrenergic receptor in brain prefrontal cortex membrane by liquid scintillation spectrometry; type: cell membranes
# T1 sequence (P08913 whole entry): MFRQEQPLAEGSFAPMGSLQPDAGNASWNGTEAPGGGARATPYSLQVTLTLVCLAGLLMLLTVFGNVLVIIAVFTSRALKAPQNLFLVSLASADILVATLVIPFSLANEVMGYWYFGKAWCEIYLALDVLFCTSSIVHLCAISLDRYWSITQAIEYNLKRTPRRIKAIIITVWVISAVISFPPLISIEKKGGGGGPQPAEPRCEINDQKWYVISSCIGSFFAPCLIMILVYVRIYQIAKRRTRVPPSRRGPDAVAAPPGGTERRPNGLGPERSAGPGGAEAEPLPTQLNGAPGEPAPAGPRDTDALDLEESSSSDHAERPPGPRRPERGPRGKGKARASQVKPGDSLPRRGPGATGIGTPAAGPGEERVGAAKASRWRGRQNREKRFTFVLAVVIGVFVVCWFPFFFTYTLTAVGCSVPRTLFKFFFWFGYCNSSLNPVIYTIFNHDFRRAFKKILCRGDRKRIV
# T1 sequence (P18825 whole entry): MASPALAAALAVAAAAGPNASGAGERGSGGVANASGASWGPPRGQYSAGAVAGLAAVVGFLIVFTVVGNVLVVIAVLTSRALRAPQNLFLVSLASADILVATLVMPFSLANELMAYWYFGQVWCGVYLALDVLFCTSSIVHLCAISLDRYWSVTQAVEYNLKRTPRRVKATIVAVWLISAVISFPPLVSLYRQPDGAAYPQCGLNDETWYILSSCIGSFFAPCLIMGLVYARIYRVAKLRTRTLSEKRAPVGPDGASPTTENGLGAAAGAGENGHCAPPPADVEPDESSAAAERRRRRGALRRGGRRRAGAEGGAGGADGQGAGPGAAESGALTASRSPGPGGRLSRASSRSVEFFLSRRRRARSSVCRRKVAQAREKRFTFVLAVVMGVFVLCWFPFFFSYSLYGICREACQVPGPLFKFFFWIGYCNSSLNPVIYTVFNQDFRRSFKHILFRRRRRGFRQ
# T1 sequence (P18089 whole entry): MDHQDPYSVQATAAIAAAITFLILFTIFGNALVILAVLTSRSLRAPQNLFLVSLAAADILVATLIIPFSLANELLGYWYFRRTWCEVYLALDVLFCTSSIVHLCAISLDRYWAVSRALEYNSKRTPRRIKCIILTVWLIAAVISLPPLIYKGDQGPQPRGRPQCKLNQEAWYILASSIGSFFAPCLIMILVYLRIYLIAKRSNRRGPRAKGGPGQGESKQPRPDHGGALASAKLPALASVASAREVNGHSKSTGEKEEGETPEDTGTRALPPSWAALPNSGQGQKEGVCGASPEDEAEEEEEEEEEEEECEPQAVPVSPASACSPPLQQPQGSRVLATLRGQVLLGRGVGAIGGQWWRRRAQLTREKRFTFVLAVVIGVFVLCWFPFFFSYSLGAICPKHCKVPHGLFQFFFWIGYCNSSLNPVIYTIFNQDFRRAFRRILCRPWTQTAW
# In short: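 Human prefrontal cortex brain membranes incubated with [3H]RX821002 (2 nM) in 50 mM Tris-HCl, pH 7.5, for 30 min at 25 °C, with competitor at 10 concentrations (10⁻¹²–10⁻³ M). Bound and free ligand separated by rapid vacuum filtration through GF/C filters, then scintillation counting. Adrenaline (10⁻⁵ M) defined nonspecific binding. Ki from one-site nonlinear regression, expressed as pKi.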
# [2] = molecular target: T1, Adrenergic receptor alpha-2; assay: Antagonist activity at human alpha-2 adrenergic receptor in brain prefrontal cortex membrane assessed as inhibition of UK14304-induced [35S]-GTPgammaS binding by liquid scintillation spectrometry; type: functional, cell membranes
# In short: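 Human prefrontal cortex membranes (40 μg protein) incubated 120 min at 30 °C with shaking in 50 mM Tris-HCl pH 7.4 with 1 mM EGTA, 3 mM MgCl2, 100 mM NaCl, GDP and 0.5 nM [35S]GTPγS. Compounds at 10 concentrations (10⁻¹²–10⁻³ M) were tested against agonist UK14304. Filtration through GF/C filters, then scintillation counting. Nonspecific binding defined with 10 μM unlabeled GTPγS; nonlinear curve analysis.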
# [3] = tested on: Rattus norvegicus; assay: Induction of noradrenaline release from Sprague-Dawley rat in prefrontal cortex at 1 to 100 uM local administration measured for every 70 mins by microdialysis; type: functional
# In short: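 Male Sprague-Dawley rats (250–300 g), probe placed in PFC under 1.5% isoflurane; tested 18–24 h later. Probe perfused with aCSF (pH 7.4) at 1 μL/min. Compounds dissolved in aCSF were given by reverse dialysis at 1, 10, then 100 μM, each for 70 min. Dialysates collected every 35 min; NA measured by HPLC with amperometric detection. Values are % of mean basal (first 3–4 samples); three animals/group.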
# [4] = tested on: Rattus norvegicus; assay: Induction of noradrenaline release from Sprague-Dawley rat in prefrontal cortex at 10 mg/kg, ip […] by microdialysis; type: functional; conditions: route intraperitoneal
SMILES,pKi [1],further results
Cl.N=C(N)Nc1ccccn1,6.19,
Cl.N=C(N)Nc1ccc(Br)cn1,5.62,
Cl.N=C(N)Nc1ccc(Cl)cn1,5.7,
Cc1ccc(NC(=N)N)nc1.Cl,6.03,
Cl.N=C(N)Nc1ccc2c(n1)CCCC2,6.78,EC50 [2]: 2.71 µM
CCNc1ccc(NC(=N)N)nc1.Cl,4.12,
Cl.N=C(N)Nc1cccnc1,3.79,
Cl.N=C(N)Nc1ccc(Cl)nc1,5.18,
Cc1ccc(NC(=N)N)cn1.Cl,4.97,
Cl.N=C(N)Nc1cnc2c(c1)CCCC2,5.57,
CCNc1ccc(NC(=N)N)cn1.Cl,6.35,
Cl.N=C(N)Nc1ccc([N+](=O)[O-])cn1,5,
Cl.N=C(N)Nc1ccc(N)cn1,5,
Cl.c1ccc(NC2=NCCN2)nc1,6.44,
Cl.Clc1ccc(NC2=NCCN2)nc1,6.25,
Cc1ccc(NC2=NCCN2)nc1.Cl,6.41,
Cl.c1cc2c(nc1NC1=NCCN1)CCCC2,6.27,EC50 [2]: 3.57 µM
CCNc1ccc(NC2=NCCN2)nc1.Cl,5.65,
Cl.c1cncc(NC2=NCCN2)c1,5.28,
Cl.c1nc2c(cc1NC1=NCCN1)CCCC2,7.02,Emax [3]: 148%; EC50 [2]: 4.23 µM; Activity [4]: 138%

SMILES,pKi [1],further results
CCNc1ccc(NC2=NCCN2)cn1.Cl,7.13,Emax [3]: 429%; EC50 [2]: 6.71 µM; Activity [4]: 186%
Cl.N=C(Nc1ccccc1)Nc1ccccn1,6.21,
Cc1ccc(NC(=N)Nc2ccccc2)nc1.Cl,6.02,
Cl.N=C(Nc1ccccc1)Nc1ccc2c(n1)CCCC2,6.75,
Cl.N=C(NCCO)Nc1ccccn1,5.38,
Cc1ccc(NC(=N)NCCO)nc1.Cl,5.21,
Cl.N=C(NCCO)Nc1ccc2c(n1)CCCC2,5.83,
Cl.N=C(NCc1ccco1)Nc1ccccn1,6.32,
Cc1ccc(NC(=N)NCc2ccco2)nc1.Cl,6.28,
Cl.N=C(NCc1ccco1)Nc1ccc2c(n1)CCCC2,6.67,EC50 [2]: 37.01 µM
CCCNC(=N)Nc1ccc(Cl)cn1.Cl,5.71,
CCCNC(=N)Nc1ccc(C)cn1.Cl,6.74,
Cl.c1ccc(NC2=NCc3ccccc3N2)cc1,4.4,
Cl.OCCNC1=NCc2ccccc2N1,6.26,EC50 [2]: 60.34 µM
Cl.c1coc(CNC2=NCc3ccccc3N2)c1,5.35,
CCCNC1=NCc2ccccc2N1.Cl,4.33,
Cl.OCCNC1=NCc2cccnc2N1,4.49,
Cl.c1coc(CNC2=NCc3cccnc3N2)c1,4.5,
Cl.c1cnc2c(c1)CN=C(NCc1ccc3c(c1)OCO3)N2,5.3,
